Assays:
[1] = target: T1, Toll-like receptor 9 (Homo sapiens) (UniProt Q9NR96); assay: Induction of TLR9-mediated immune stimulation in human PBMC assessed as MCP1 production at 10 ug/ml after 24 hrs by luminex multiplex assay (RVb = 0.08 +/- 0.02 ng/ml)
T1 sequence (whole entry): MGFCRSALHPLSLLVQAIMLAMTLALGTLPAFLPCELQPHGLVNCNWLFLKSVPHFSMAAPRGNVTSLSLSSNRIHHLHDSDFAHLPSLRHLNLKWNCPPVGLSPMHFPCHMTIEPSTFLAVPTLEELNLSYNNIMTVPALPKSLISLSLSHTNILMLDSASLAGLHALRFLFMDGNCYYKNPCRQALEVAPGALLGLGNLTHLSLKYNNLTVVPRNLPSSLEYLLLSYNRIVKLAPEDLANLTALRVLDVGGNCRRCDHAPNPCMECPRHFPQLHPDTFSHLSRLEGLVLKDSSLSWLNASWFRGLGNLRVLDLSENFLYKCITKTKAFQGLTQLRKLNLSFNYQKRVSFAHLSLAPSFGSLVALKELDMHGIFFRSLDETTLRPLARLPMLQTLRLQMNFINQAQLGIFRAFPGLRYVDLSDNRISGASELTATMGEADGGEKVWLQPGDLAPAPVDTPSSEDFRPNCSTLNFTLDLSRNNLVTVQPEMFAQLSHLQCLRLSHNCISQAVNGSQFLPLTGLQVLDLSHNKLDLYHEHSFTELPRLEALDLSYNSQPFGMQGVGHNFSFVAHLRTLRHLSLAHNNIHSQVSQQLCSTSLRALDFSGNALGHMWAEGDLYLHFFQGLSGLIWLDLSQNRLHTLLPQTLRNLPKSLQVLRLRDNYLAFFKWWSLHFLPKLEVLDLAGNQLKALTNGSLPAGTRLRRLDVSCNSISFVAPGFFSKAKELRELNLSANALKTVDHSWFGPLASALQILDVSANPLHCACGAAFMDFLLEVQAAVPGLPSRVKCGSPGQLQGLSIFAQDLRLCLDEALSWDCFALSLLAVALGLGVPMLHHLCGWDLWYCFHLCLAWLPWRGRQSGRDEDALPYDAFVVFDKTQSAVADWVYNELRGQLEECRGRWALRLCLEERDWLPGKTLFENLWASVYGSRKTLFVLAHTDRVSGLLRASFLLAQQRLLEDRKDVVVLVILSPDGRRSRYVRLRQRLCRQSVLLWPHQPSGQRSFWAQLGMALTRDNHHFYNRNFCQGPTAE

[2] = target: T1, Toll-like receptor 9 (Homo sapiens); assay: Induction of TLR9-mediated immune stimulation in human PBMC assessed as IL6 production at 10 ug/ml after 24 hrs by luminex multiplex assay (RVb = 0.01 ng/ml)
[3] = target: T1, Toll-like receptor 9 (Homo sapiens); assay: Induction of TLR9-mediated immune stimulation in human PBMC assessed as MIP1alpha production at 2 ug/ml after 24 hrs by luminex multiplex assay (RVb = 0.01 ng/ml)
[4] = target: T1, Toll-like receptor 9 (Homo sapiens); assay: Induction of TLR9-mediated immune stimulation in human PBMC assessed as MIP1alpha production at 10 ug/ml after 24 hrs by luminex multiplex assay (RVb = 0.01 ng/ml)
[5] = target: T2, Toll-like receptor 9 (Mus musculus) (UniProt Q9EQU3); assay: Induction of TLR9-mediated IL6 production in C57BL/6 mouse spleen cells after 24 hrs by ELISA; type: cell-based
T2 sequence (whole entry): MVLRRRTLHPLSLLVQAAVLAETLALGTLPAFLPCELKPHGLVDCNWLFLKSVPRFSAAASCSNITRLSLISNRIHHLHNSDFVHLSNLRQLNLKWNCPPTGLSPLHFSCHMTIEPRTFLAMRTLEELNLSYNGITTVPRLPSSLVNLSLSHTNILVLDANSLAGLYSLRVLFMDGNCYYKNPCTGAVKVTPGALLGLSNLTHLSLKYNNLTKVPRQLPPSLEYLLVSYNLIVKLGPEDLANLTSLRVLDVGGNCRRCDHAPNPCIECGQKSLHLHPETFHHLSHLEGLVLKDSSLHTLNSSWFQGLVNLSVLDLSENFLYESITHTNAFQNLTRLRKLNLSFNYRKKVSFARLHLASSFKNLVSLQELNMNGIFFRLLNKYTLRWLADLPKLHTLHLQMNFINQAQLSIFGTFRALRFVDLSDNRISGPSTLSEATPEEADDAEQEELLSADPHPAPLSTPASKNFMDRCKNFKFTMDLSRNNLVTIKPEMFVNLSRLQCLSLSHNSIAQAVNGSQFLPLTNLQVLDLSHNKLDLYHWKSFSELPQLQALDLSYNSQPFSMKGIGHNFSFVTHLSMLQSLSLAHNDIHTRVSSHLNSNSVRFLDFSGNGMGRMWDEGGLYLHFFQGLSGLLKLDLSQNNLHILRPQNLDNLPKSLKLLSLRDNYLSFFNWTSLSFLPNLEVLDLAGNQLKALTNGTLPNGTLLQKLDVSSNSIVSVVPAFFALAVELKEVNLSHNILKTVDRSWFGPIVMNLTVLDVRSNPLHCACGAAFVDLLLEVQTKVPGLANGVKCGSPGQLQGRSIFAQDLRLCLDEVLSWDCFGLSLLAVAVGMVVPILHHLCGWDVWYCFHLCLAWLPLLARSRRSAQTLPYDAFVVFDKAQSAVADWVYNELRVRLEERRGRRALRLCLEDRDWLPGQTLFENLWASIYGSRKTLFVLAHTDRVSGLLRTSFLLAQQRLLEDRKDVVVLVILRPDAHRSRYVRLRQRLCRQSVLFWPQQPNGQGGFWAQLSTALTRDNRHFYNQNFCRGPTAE
Summary of the method: (§1)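 C57BL/6 mouse spleen cells were cultured with agonists at 0.1, 0.3, 1, 3 and 10 μg/mL for 24 h. Secreted IL-12 and IL-6 in the supernatants were measured by ELISA. Values are averages of triplicate wells from one representative of at least two independent experiments.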

[6] = target: T1, Toll-like receptor 9 (Homo sapiens); assay: Induction of TLR9-mediated human B cell proliferation assessed as [3H]thymidine uptake after 56 hrs by scintillation counting
Summary of the method: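 B cells were purified from human PBMCs (healthy volunteers), about 1 × 10⁵ cells, and stimulated with various agonist concentrations for 56 h. Cells were then pulsed with 0.75 μCi [³H]-thymidine and harvested 16 h later. Incorporation was counted by scintillation and reported as cpm.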

[7] = target: T2, Toll-like receptor 9 (Mus musculus); assay: Induction of TLR9-mediated IL12 production in C57BL/6 mouse spleen cells after 24 hrs by ELISA; type: cell-based; summary of the method: as §1
[8] = target: T1, Toll-like receptor 9 (Homo sapiens); assay: Induction of TLR9-mediated immune stimulation in human PBMC assessed as IP10 production at 2 ug/ml after 24 hrs by luminex multiplex assay (RVb = 0.00 ng/ml)
[9] = target: T1, Toll-like receptor 9 (Homo sapiens); assay: Induction of TLR9-mediated immune stimulation in human PBMC assessed as IL12 production at 10 ug/ml after 24 hrs by luminex multiplex assay (RVb = 0.00 ng/ml)
[10] = target: T1, Toll-like receptor 9 (Homo sapiens); assay: Induction of TLR9-mediated immune stimulation in human PBMC assessed as MIP1beta production at 10 ug/ml after 24 hrs by luminex multiplex assay (RVb = 0.03 +/- 0.02 ng/ml)

| SMILES | Activity [1] [ng/mL] | Activity [2] [ng/mL] | Activity [3] [ng/mL] | Activity [4] [ng/mL] | Activity [5] | Activity [6] | Activity [7] | Activity [8] [ng/mL] | Activity [9] [ng/mL] | Activity [10] [ng/mL] |
| --- | --- | --- | --- | --- | --- | --- | --- | --- | --- | --- |
| Cc1cn([C@H]2C[C@H](OCC[C@H](O)COP(=O)(S)O[C@H]3C[C@H](n4cc(C)c(=O)[nH]c4=O)O[C@@H]3COP(=O)(S)O[C@H]3[C@@H](O)[C@H](n4ccc(N)nc4=O)O[C@@H]3COP(=O)(S)O[C@H]3C[C@H](n4cc(C)c(=O)[nH]c4=O)O[C@@H]3COP(=O)(S)O[C@H]3C[C@H](n4cc(C)c(=O)[nH]c4=O)O[C@@H]3COP(=O)(S)O[C@H]3C[C@H](n4ccc5c(=O)[nH]c(N)nc54)O[C@@H]3COP(=O)(S)O[C@H]3[C@@H](O)[C@H](n4ccc(N)nc4=O)O[C@@H]3COP(=O)(S)O[C@H]3C[C@H](n4cc(C)c(=O)[nH]c4=O)O[C@@H]3COP(=O)(S)O[C@H]3[C@@H](O)[C@H](n4cnc5c(=O)[nH]c(N)nc54)O[C@@H]3COP(=O)(S)O[C@H]3C[C@H](n4cc(C)c(=O)[nH]c4=O)O[C@@H]3COP(=O)(S)O[C@H]3[C@@H](O)[C@H](n4ccc(N)nc4=O)O[C@@H]3COP(=O)(S)O[C@H]3C[C@H](n4cc(C)c(=O)[nH]c4=O)O[C@@H]3CO)[C@@H](COP(=O)(S)O[C@H]3[C@@H](O)[C@H](n4ccc(N)nc4=O)O[C@@H]3COP(=O)(S)O[C@H]3C[C@H](n4cc(C)c(=O)[nH]c4=O)O[C@@H]3COP(=O)(S)O[C@H]3C[C@H](n4cc(C)c(=O)[nH]c4=O)O[C@@H]3COP(=O)(S)O[C@H]3C[C@H](n4ccc5c(=O)[nH]c(N)nc54)O[C@@H]3COP(=O)(S)O[C@H]3[C@@H](O)[C@H](n4ccc(N)nc4=O)O[C@@H]3COP(=O)(S)O[C@H]3C[C@H](n4cc(C)c(=O)[nH]c4=O)O[C@@H]3COP(=O)(S)O[C@H]3[C@@H](O)[C@H](n4cnc5c(=O)[nH]c(N)nc54)O[C@@H]3COP(=O)(S)O[C@H]3C[C@H](n4cc(C)c(=O)[nH]c4=O)O[C@@H]3COP(=O)(S)O[C@H]3[C@@H](O)[C@H](n4ccc(N)nc4=O)O[C@@H]3COP(=O)(S)O[C@H]3C[C@H](n4cc(C)c(=O)[nH]c4=O)O[C@@H]3CO)O2)c(=O)[nH]c1=O (stereo not given in full) | 43.5 | 0.73 | 0.16 | 0.32 | Dose-dependent effect | Dose-dependent effect | Dose-dependent effect | 0.79 | 0.2 | 1.76 |
| Cc1cn([C@H]2C[C@H](OCCOCCOCCOCCOP(=O)(S)O[C@H]3C[C@H](n4cc(C)c(=O)[nH]c4=O)O[C@@H]3COP(=O)(S)O[C@H]3[C@@H](O)[C@H](n4ccc(N)nc4=O)O[C@@H]3COP(=O)(S)O[C@H]3C[C@H](n4cc(C)c(=O)[nH]c4=O)O[C@@H]3COP(=O)(S)O[C@H]3C[C@H](n4cc(C)c(=O)[nH]c4=O)O[C@@H]3COP(=O)(S)O[C@H]3C[C@H](n4ccc5c(=O)[nH]c(N)nc54)O[C@@H]3COP(=O)(S)O[C@H]3[C@@H](O)[C@H](n4ccc(N)nc4=O)O[C@@H]3COP(=O)(S)O[C@H]3C[C@H](n4cc(C)c(=O)[nH]c4=O)O[C@@H]3COP(=O)(S)O[C@H]3[C@@H](O)[C@H](n4cnc5c(=O)[nH]c(N)nc54)O[C@@H]3COP(=O)(S)O[C@H]3C[C@H](n4cc(C)c(=O)[nH]c4=O)O[C@@H]3COP(=O)(S)O[C@H]3[C@@H](O)[C@H](n4ccc(N)nc4=O)O[C@@H]3COP(=O)(S)O[C@H]3C[C@H](n4cc(C)c(=O)[nH]c4=O)O[C@@H]3CO)[C@@H](COP(=O)(S)O[C@H]3[C@@H](O)[C@H](n4ccc(N)nc4=O)O[C@@H]3COP(=O)(S)O[C@H]3C[C@H](n4cc(C)c(=O)[nH]c4=O)O[C@@H]3COP(=O)(S)O[C@H]3C[C@H](n4cc(C)c(=O)[nH]c4=O)O[C@@H]3COP(=O)(S)O[C@H]3C[C@H](n4ccc5c(=O)[nH]c(N)nc54)O[C@@H]3COP(=O)(S)O[C@H]3[C@@H](O)[C@H](n4ccc(N)nc4=O)O[C@@H]3COP(=O)(S)O[C@H]3C[C@H](n4cc(C)c(=O)[nH]c4=O)O[C@@H]3COP(=O)(S)O[C@H]3[C@@H](O)[C@H](n4cnc5c(=O)[nH]c(N)nc54)O[C@@H]3COP(=O)(S)O[C@H]3C[C@H](n4cc(C)c(=O)[nH]c4=O)O[C@@H]3COP(=O)(S)O[C@H]3[C@@H](O)[C@H](n4ccc(N)nc4=O)O[C@@H]3COP(=O)(S)O[C@H]3C[C@H](n4cc(C)c(=O)[nH]c4=O)O[C@@H]3CO)O2)c(=O)[nH]c1=O (stereo not given in full) | 7.13 | 0.58 | 0.04 | 0.27 | Dose-dependent effect | Dose-dependent effect | Dose-dependent effect | 0.02 | 0.15 | 0.96 |

Reference: ChEMBL document CHEMBL1157912, “Impact of nature and length of linker incorporated in agonists on toll-like receptor 9-mediated immune responses” (J Med Chem, 2010)
